According to ChEMBL document CHEMBL1772954, “Antifungal, cytotoxic and SAR studies of a series of N-alkyl, N-aryl and N-alkylphenyl-1,4-pyrrolediones and related compounds” (Bioorg Med Chem, 2011):
≈ marks a conversion by molar mass, not a printed value.

Key:
Aspergillus fumigatus = experiment: Antifungal activity against Aspergillus fumigatus ATCC 26934; type: functional
Summary of the method: (§1)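 Broth microdilution per CLSI M38-A2 in RPMI-1640 with MOPS at pH 7.0. Inoculum 1-5 × 10^3 CFU/mL, with twofold compound dilutions spanning 250-0.24 µg/ml (final DMSO <1%). Plates incubated at 35 °C, moist and dark, and read when the control fungus had grown. MIC is total growth inhibition. MFC comes from subculturing clear wells in duplicate onto SDA.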

[1] = Cytotoxicity against human erythrocytes assessed as hemolysis by spectrometric analysis; type: cell-based, Erythrocyte
Summary of the method: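 Human heparinized red blood cells were washed in PBS at pH 7.0 and suspended at 4% in sterile 5% glucose. Compounds from DMSO stocks were diluted in 5% glucose to final concentrations of 250 to 0.24 µg/ml and incubated with the cells at 37 °C. Released hemoglobin was read at 540 nm. HC50 is the concentration giving 50% lysis relative to the drug-free value.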

Candida albicans = experiment: Antifungal activity against Candida albicans ATCC 10213; type: functional
Summary of the method: (§2)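 CLSI M27-A3 broth microdilution in RPMI-1640 buffered to pH 7.0 with MOPS. Inoculum 1-5 × 10^3 CFU/mL. Compound twofold dilutions from 250 to 0.24 µg/ml, final DMSO <1%. Incubated at 35 °C in a moist, dark chamber and read at 48 h. MIC is the lowest concentration giving total growth inhibition. For MFC, 5 µL from clear wells was plated in duplicate on SDA; MFC is the lowest concentration with no growth.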

Candida tropicalis = experiment: Antifungal activity against Candida tropicalis C 131 2000; type: functional; summary of the method: as §2
Trichophyton rubrum = experiment: Antifungal activity against Trichophyton rubrum C 113 2000; type: functional
Summary of the method: (§3)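 Dermatophytes tested by CLSI M38-A2 microdilution in MOPS-buffered RPMI-1640 at pH 7.0. Inoculum 1-5 × 10^3 CFU/mL; compounds 250 to 0.24 µg/ml in twofold steps, final DMSO <1%. Incubated at 28 °C in a moist, dark chamber and read according to control growth. MIC is the lowest concentration with complete inhibition. MFC is the lowest concentration with no growth after duplicate subculture on SDA.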

NCI-H460 = experiment: Cytotoxicity against human H460 cells assessed as cell growth after 2 days by sulforhodamine B assay; type: functional; conditions: NCI-H460, 48 h
Summary of the method: (§4)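 NCI cell lines were run by the Monks method: cells were plated with compounds from DMSO stocks and incubated 2 days at 37 °C in 5% CO2, in duplicate. Cells were fixed with cold TCA, stained with 0.4% SRB, and the bound dye was solubilized in 10 mM tris-base and read at 515 nm. The zero-day control was subtracted, and GI50 was taken from the curves.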

SF-268 = experiment: Cytotoxicity against human SF268 cells assessed as cell growth after 2 days by sulforhodamine B assay; type: functional; conditions: SF-268, 48 h; summary of the method: as §4
Nannizzia gypsea = experiment: Antifungal activity against Microsporum gypseum C 115 2000; type: functional; summary of the method: as §3
Cryptococcus neoformans = experiment: Antifungal activity against Cryptococcus neoformans ATCC 32264; type: functional; summary of the method: as §2
Saccharomyces cerevisiae = experiment: Antifungal activity against Saccharomyces cerevisiae ATCC 9763; type: functional; summary of the method: as §2
MCF7 = experiment: Cytotoxicity against human MCF7 cells assessed as cell growth after 2 days by sulforhodamine B assay; type: functional; conditions: MCF7, 48 h; summary of the method: as §4
Aspergillus niger = experiment: Antifungal activity against Aspergillus niger ATCC 9029; type: functional; summary of the method: as §1
Aspergillus flavus = experiment: Antifungal activity against Aspergillus flavus ATCC 9170; type: functional; summary of the method: as §1
[2] = test system: Trichophyton mentagrophytes; experiment: Antifungal activity against Trichophyton mentagrophytes ATCC 9972; type: functional; summary of the method: as §3

| SMILES | MFC (Aspergillus fumigatus) | MIC (Aspergillus fumigatus) | MFC (Candida albicans) | MIC (Candida albicans) | MFC (Candida tropicalis) | MFC (Trichophyton rubrum) | MIC (Trichophyton rubrum) | MFC (Nannizzia gypsea) | MIC (Nannizzia gypsea) | MFC (Cryptococcus neoformans) | MIC (Cryptococcus neoformans) | MFC (Saccharomyces cerevisiae) | MIC (Saccharomyces cerevisiae) | MFC (Aspergillus niger) | MIC (Aspergillus niger) | MFC (Aspergillus flavus) | MIC (Aspergillus flavus) | MFC [2] | MIC [2] | MIC (Candida tropicalis) | further results |
| --- | --- | --- | --- | --- | --- | --- | --- | --- | --- | --- | --- | --- | --- | --- | --- | --- | --- | --- | --- | --- | --- |
| O=C1C=CC(=O)N1c1ccccc1 | > 250 µg/mL | 250 µg/mL (≈ 1440 µM) | 7.81 µg/mL (≈ 45.1 µM) | 3.9 µg/mL (≈ 22.5 µM) | 15.6 µg/mL (≈ 90.3 µM) | 7.81 µg/mL (≈ 45.1 µM) | 3.9 µg/mL (≈ 22.5 µM) | 15.6 µg/mL (≈ 90.3 µM) | 7.81 µg/mL (≈ 45.1 µM) | 62.5 µg/mL (≈ 361 µM) | 15.6 µg/mL (≈ 90.3 µM) | 7.81 µg/mL (≈ 45.1 µM) | 3.9 µg/mL (≈ 22.5 µM) | 62.5 µg/mL (≈ 361 µM) | 31.2 µg/mL (≈ 180 µM) | 125 µg/mL (≈ 722 µM) | 62.5 µg/mL (≈ 361 µM) | 7.81 µg/mL (≈ 45.1 µM) | 7.81 µg/mL (≈ 45.1 µM) |  | HC50 [1]: > 250 µg/mL; GI50 (NCI-H460): > 10 µg/mL; GI50 (SF-268): > 10 µg/mL; GI50 (MCF7): > 10 µg/mL |
| COc1ccc(N2C(=O)C=CC2=O)cc1OC | 125 µg/mL (≈ 536 µM) | 62.5 µg/mL (≈ 268 µM) | 62.5 µg/mL (≈ 268 µM) | 31.2 µg/mL (≈ 134 µM) | 15.6 µg/mL (≈ 67 µM) | 7.81 µg/mL (≈ 33.5 µM) | 3.9 µg/mL (≈ 16.7 µM) | 7.81 µg/mL (≈ 33.5 µM) | 3.9 µg/mL (≈ 16.7 µM) | 15.6 µg/mL (≈ 67 µM) | 7.81 µg/mL (≈ 33.5 µM) | 15.6 µg/mL (≈ 67 µM) | 7.81 µg/mL (≈ 33.5 µM) | 125 µg/mL (≈ 536 µM) | 62.5 µg/mL (≈ 268 µM) | 125 µg/mL (≈ 536 µM) | 62.5 µg/mL (≈ 268 µM) | 7.81 µg/mL (≈ 33.5 µM) | 3.9 µg/mL (≈ 16.7 µM) | 15.6 µg/mL (≈ 67 µM) | HC50 [1]: > 250 µg/mL; GI50 (NCI-H460): > 10 µg/mL; GI50 (SF-268): > 10 µg/mL; GI50 (MCF7): > 10 µg/mL |
| O=C1C=CC(=O)N1c1ccc(I)cc1 | 125 µg/mL (≈ 418 µM) | 62.5 µg/mL (≈ 209 µM) | 62.5 µg/mL (≈ 209 µM) | 31.2 µg/mL (≈ 104 µM) | 62.5 µg/mL (≈ 209 µM) | 7.81 µg/mL (≈ 26.1 µM) | 3.9 µg/mL (≈ 13 µM) | 7.81 µg/mL (≈ 26.1 µM) | 3.9 µg/mL (≈ 13 µM) | 15.6 µg/mL (≈ 52.3 µM) | 7.81 µg/mL (≈ 26.1 µM) | 7.81 µg/mL (≈ 26.1 µM) | 7.81 µg/mL (≈ 26.1 µM) | 125 µg/mL (≈ 418 µM) | 62.5 µg/mL (≈ 209 µM) | 125 µg/mL (≈ 418 µM) | 62.5 µg/mL (≈ 209 µM) | 7.81 µg/mL (≈ 26.1 µM) | 3.9 µg/mL (≈ 13 µM) | 31.2 µg/mL (≈ 104 µM) | HC50 [1]: > 250 µg/mL; GI50 (NCI-H460): > 10 µg/mL; GI50 (SF-268): > 10 µg/mL; GI50 (MCF7): > 10 µg/mL |
| O=C1C=CC(=O)N1CCCc1ccccc1 | 31.2 µg/mL (≈ 145 µM) | 15.6 µg/mL (≈ 72.6 µM) |  | 3.9 µg/mL (≈ 18.1 µM) | 15.6 µg/mL (≈ 72.6 µM) | 1.95 µg/mL (≈ 9.06 µM) | 1.95 µg/mL (≈ 9.06 µM) | 1.95 µg/mL (≈ 9.06 µM) | 0.97 µg/mL (≈ 4.51 µM) | 31.2 µg/mL (≈ 145 µM) | 15.6 µg/mL (≈ 72.6 µM) | 1.95 µg/mL (≈ 9.06 µM) | 0.97 µg/mL (≈ 4.51 µM) | 15.6 µg/mL (≈ 72.6 µM) | 15.6 µg/mL (≈ 72.6 µM) | 62.5 µg/mL (≈ 290 µM) | 31.2 µg/mL (≈ 145 µM) | 7.81 µg/mL (≈ 36.3 µM) | 3.9 µg/mL (≈ 18.1 µM) | 3.9 µg/mL (≈ 18.1 µM) | HC50 [1]: > 250 µg/mL; GI50 (NCI-H460): > 10 µg/mL; GI50 (SF-268): 5.8 µg/mL (≈ 26.9 µM); GI50 (MCF7): 5.2 µg/mL (≈ 24.2 µM) |
| CC1=C(C)C(=O)N(c2ccccc2)C1=O | > 250 µg/mL | > 250 µg/mL | > 250 µg/mL | > 250 µg/mL | > 250 µg/mL | 125 µg/mL (≈ 621 µM) | 62.5 µg/mL (≈ 311 µM) | > 250 µg/mL | 250 µg/mL (≈ 1240 µM) | 250 µg/mL (≈ 1240 µM) | 125 µg/mL (≈ 621 µM) | > 250 µg/mL | > 250 µg/mL | > 250 µg/mL | > 250 µg/mL | > 250 µg/mL | > 250 µg/mL | 250 µg/mL (≈ 1240 µM) | 125 µg/mL (≈ 621 µM) | > 250 µg/mL |  |
| CC1=C(C)C(=O)N(CCCc2ccccc2)C1=O | > 250 µg/mL | > 250 µg/mL | > 250 µg/mL | > 250 µg/mL | > 250 µg/mL | 250 µg/mL (≈ 1030 µM) | 62.5 µg/mL (≈ 257 µM) | 250 µg/mL (≈ 1030 µM) | 125 µg/mL (≈ 514 µM) | 250 µg/mL (≈ 1030 µM) | 125 µg/mL (≈ 514 µM) | > 250 µg/mL | > 250 µg/mL | > 250 µg/mL | > 250 µg/mL | > 250 µg/mL | > 250 µg/mL | > 250 µg/mL | 250 µg/mL (≈ 1030 µM) | > 250 µg/mL |  |
| O=C(O)/C=C\C(=O)NCCCc1ccccc1 | > 250 µg/mL | > 250 µg/mL | > 250 µg/mL |  | > 250 µg/mL | > 250 µg/mL | 250 µg/mL (≈ 1070 µM) | > 250 µg/mL | 250 µg/mL (≈ 1070 µM) | > 250 µg/mL | > 250 µg/mL | > 250 µg/mL | > 250 µg/mL | > 250 µg/mL | > 250 µg/mL | > 250 µg/mL | > 250 µg/mL | > 250 µg/mL | > 250 µg/mL | > 250 µg/mL |  |
| C[C@@H]1[C@H](O)[C@@H](C)/C=C/C=C/C=C/C=C/C=C/C=C/C=C/[C@H](O[C@@H]2O[C@H](C)[C@@H](O)[C@H](N)[C@@H]2O)C[C@@H]2O[C@](O)(C[C@@H](O)C[C@@H](O)[C@H](O)CC[C@@H](O)C[C@@H](O)CC(=O)O[C@H]1C)C[C@H](O)[C@H]2C(=O)O [AMPHOTERICIN B] | 0.97 µg/mL (≈ 1.05 µM) | 0.48 µg/mL (≈ 0.519 µM) | 1.95 µg/mL (≈ 2.11 µM) | 0.97 µg/mL (≈ 1.05 µM) | 0.97 µg/mL (≈ 1.05 µM) | 0.24 µg/mL (≈ 0.26 µM) | 0.06 µg/mL (≈ 0.0649 µM) | 0.48 µg/mL (≈ 0.519 µM) | 0.12 µg/mL (≈ 0.13 µM) | 0.97 µg/mL (≈ 1.05 µM) | 0.24 µg/mL (≈ 0.26 µM) | 1.95 µg/mL (≈ 2.11 µM) | 0.48 µg/mL (≈ 0.519 µM) | 3.9 µg/mL (≈ 4.22 µM) | 0.48 µg/mL (≈ 0.519 µM) | 1.95 µg/mL (≈ 2.11 µM) | 0.48 µg/mL (≈ 0.519 µM) | 0.24 µg/mL (≈ 0.26 µM) | 0.06 µg/mL (≈ 0.0649 µM) | 0.48 µg/mL (≈ 0.519 µM) |  |
| CC1=CC(O)N(CCCCc2ccccc2)C1=O (stereo not drawn) | > 250 µg/mL | > 250 µg/mL | > 250 µg/mL | > 250 µg/mL | > 250 µg/mL | > 250 µg/mL | > 250 µg/mL | > 250 µg/mL | > 250 µg/mL | > 250 µg/mL | > 250 µg/mL | > 250 µg/mL | > 250 µg/mL | > 250 µg/mL | > 250 µg/mL | > 250 µg/mL | > 250 µg/mL | > 250 µg/mL | > 250 µg/mL | > 250 µg/mL |  |
